High-throughput results deposited in PubChem BioAssay by several laboratories.
Shown are actives, neighbours in structure and some others; about 2.7% of the full set was active somewhere.
MC4R antag cAMP: MC4R antagonists of cAMP signaling, primary screen, cell-based, TR-FRET, antagonist arm of biased-ligand search | Melanocortin receptor 4 (Homo sapiens), P32245 | MC4R-expressing cells, MTII-stimulated cAMP, LANCE TR-FRET | inhibition, % at 6.5 µM | 360,000 compounds, 0.48% hits | AID 540295, 2011;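 active = inhibition above its plate's cutoff, the mean of tested wells on that plate plus 3 SD, cut at about 29% in these data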;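 also: 0% = Melanotan II alone and 100% = Melanotan II plus saturating MCL0020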
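System – human MC4R-expressing U2OS cells · Also added – Melanotan II · Dosing – one concentration, 6.5 µM nominal · Timing – 30-min compound, 1-h challenge, 1-h detection, room temperature · Measured by – Eu-cAMP/anti-cAMP TR-FRET, emission 671 nm · Replicates – singlicate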
MC4R barr agon: MC4R agonists recruiting beta-arrestin, primary screen, cell-based, luminescence, agonist arm of biased-ligand search; Melanocortin receptor 4 (Homo sapiens), P32245; U2OS MC4R beta-arrestin complementation; percent of melanotan II response, DMSO zero; activation, % at 8.9 µM; 360,000 compounds, 0.98% hits; AID 540308, 2011;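 active = activation above a per-plate cutoff, the mean activation of sample wells on that plate plus 3 SD, cut at about 8% in these data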
NR2E3 ag-1: inhibitors of NR2E3-RetCOR corepressor binding, primary screen, NR2E3 agonist project, biochemical, TR-FRET, GST-NR2E3, biotin-RetCOR; 1536-well; inhibition of corepressor binding, % at 4.78 µM; 320,000 compounds, 0.12% hits;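 active = percent inhibition above the cutoff of mean plus 3 SD of all tested compounds, set per screening campaign, cut at about 20% in these data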;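 also: 0% = DMSO wells and 100% = biotin wells as full block of FRET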
Target sequence (Q9Y5X4 whole entry, looked up): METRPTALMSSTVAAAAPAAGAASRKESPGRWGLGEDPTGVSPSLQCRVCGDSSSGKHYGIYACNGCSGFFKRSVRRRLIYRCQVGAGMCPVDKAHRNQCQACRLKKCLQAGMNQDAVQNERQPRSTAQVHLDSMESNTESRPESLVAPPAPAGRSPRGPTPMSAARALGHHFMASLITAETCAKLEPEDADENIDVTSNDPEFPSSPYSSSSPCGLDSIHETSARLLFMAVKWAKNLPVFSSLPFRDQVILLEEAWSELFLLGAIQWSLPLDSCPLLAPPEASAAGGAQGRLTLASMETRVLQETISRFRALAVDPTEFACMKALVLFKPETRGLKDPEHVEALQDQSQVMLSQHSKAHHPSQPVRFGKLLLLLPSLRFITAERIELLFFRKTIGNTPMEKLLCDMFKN
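Material: NR2E3–RetCOR corepressor complex / Amount: 1.35 nM GST-NR2E3 / Medium: Tris pH 7.5 / Compound: single nominal compound dose of 4.8 µM / Incubation: 5 h at 4 °C / Technique: TR-FRET, Eu(K)-anti-GST donor, streptavidin-D2 acceptor, ex 340, em 617/671 nm / Read-out basis: percent loss of FRET ratio relative to control wells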
PG9 Ab binder: binders of HIV-1 gp120 antibody PG9, primary screen, biochemical, TR-FRET | 360,000 compounds, 0.43% hits | HIV-1 gp120 / PG9 antibody interaction | TR-FRET gp120-PG9 antibody binding | inhibition, % at 6.7 µM; in the data active = inhibition above about 8.5%
NR2E3 ag-2: NR2E3 agonists in two-hybrid cells, primary screen, cell-based, luminescence, CHO-S, Gal4-NCOR/VP16-NR2E3. Photoreceptor-specific nuclear receptor (Homo sapiens), Q9Y5X4. luciferase. inhibition of corepressor binding, % at 3.98 µM. 360,000 compounds, 0.35% hits. AID 602229, 2012;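 active = inhibition above the mean of all tested compounds plus 3 SD, cut at about 70% in these data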;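 also: 0% = DMSO with NR2E3 transfected cells and 100% = cells lacking NR2E3 construct; higher means lower luciferase signal from less NR2E3 corepressor binding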
NR1D1 modulator: modulators of Rev-erb alpha DNA binding, primary screen, biochemical, FITC-DNA, fluorescence polarization, uHTS. Nuclear receptor subfamily 1 group D member 1 (Homo sapiens), P20393. Rev-erbα–FITC-DNA binding, 90 min. activity, % at 10 µM. 370,000 compounds, 0.79% hits;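 active = activity above about 14%, limit read from the data; passing the limit was not always enough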;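 also: 0% = DMSO wells with 35 nM protein and 100% = DMSO wells with 750 nM protein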
NR2E3 ag confirm: NR2E3 agonist confirmation in cells, cell-based, luminescence, CHO-S two-hybrid | shares compounds with NR2E3 ag-2 | CHO-S mammalian two-hybrid NR2E3-NCOR, luciferase luminescence | inhibition, % at 3.98 µM | 2,300 compounds, 51% hits | AID 624378, 2012;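 active = average inhibition above a cutoff equal to the mean inhibition of all tested compounds plus one SD, cut at about 70% in these data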;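 also: 0% = DMSO in NR2E3 cells and 100% = DMSO in cells lacking NR2E3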
VP16 counter: GAL4-VP16 reporter modulators, confirmation, counter-screen for NR2E3 agonist project, cell-based, luminescence, CHO-S, high throughput. AID 624379, 2012. 2,300 compounds, 29% hits. shares compounds with NR2E3 ag-2. inhibition, % at 3.98 µM. CHO-S GAL4-VP16 luciferase reporter;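 active = mean inhibition above a cutoff equal to the average over all tested compounds plus one standard deviation, cut at about 70% in these data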;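 also: luciferase from a UAS reporter driven by GAL4-VP16 transactivation; 0% = DMSO with VP16-transfected cells and 100% = DMSO with cells lacking VP16; higher means less reporter light so more repression of VP16 activity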
Numbers without * were called inactive; · = no result given.

SMILES	MC4R antag cAMP	MC4R barr agon	NR2E3 ag-1	PG9 Ab binder	NR2E3 ag-2	NR1D1 modulator	NR2E3 ag confirm	VP16 counter
CC(C)(C)C(=O)Nc1ccc(NC(=O)c2ccco2)nc1	0	0	2	-1	88*	-1	65	40
COc1ccc(NC(=O)CN(C)S(=O)(=O)c2ccc(Cl)cc2)cc1Cl	6	2	-1	0	0	3	·	·
O=S(=O)(Nc1cccc2ncccc12)c1cccs1	10	-3	3	·	97*	·	48	24
CCCN(CCC)S(=O)(=O)c1ccc(N2CCCC2=O)c([N+](=O)[O-])c1	4	-2	-2	-1	1	1	·	·
CC(OC(=O)c1cc(=O)c2ccccc2o1)C(=O)c1ccccc1 (centres undefined)	6	0	-5	2	7	0	·	·
Cc1cccc(N(CC(=O)N/N=C/c2ccc(C(=O)O)cc2)S(=O)(=O)c2ccccc2)c1C	2	-2	2	0	-23	3	·	·
COC(=O)CSc1nnc(-c2ccc(NS(=O)(=O)c3ccc(C(C)(C)C)cc3)cc2)o1	·	·	·	·	·	-12	·	·
O=C(CN1C(=O)NC2(CCc3ccccc32)C1=O)Nc1ccc(Br)cc1F (centres undefined)	6	0	0	-1	-27	3	·	·
COc1ccc(CCNC(=O)c2cc3ccc(Cl)cc3nc2N)cc1	·	·	·	·	90*	·	90*	77*
Cc1nc2ccc(S(=O)(=O)Nc3ccc(-c4nc5cccnc5s4)cc3)cc2s1	1	-1	8	-1	-8	5	·	·
Nc1nc2c(nnn2C2CC(O)C(CO)O2)c(=O)[nH]1 (centres undefined)	·	·	·	0	65	-10	-2	17
COc1cc(-c2ccc3oc(-c4ccsc4)cc(=O)c3c2)cc(OC)c1OC	22	1	·	-1	9	-2	·	·
N#CC(=C(O)CN1CCN(c2ccccc2F)CC1)c1nc(-c2ccccc2)cs1	4	-1	·	0	57	5	37	43
O=C(NCCC1=CCCCC1)c1ccc(Cl)c(S(=O)(=O)N2CCCCC2)c1	-9	4	-1	-1	51	-2	21	-3
CC(Cc1c[nH]c2ccccc12)NC(=O)OCCCl (centres undefined)	-1	-2	-4	1	-14	-2	·	·
CCc1ccc2[nH]cc(S(=O)(=O)c3ccc(C)c(C)c3)c(=O)c2c1	7	-1	2	1	-2	3	·	·
c1ccc(-c2nc(N3CCCCCC3)c3ccccc3n2)nc1	-2	-2	-1	3	109*	-3	100*	73*
COc1cccc(C(=O)NCC(=O)OCC(=O)C(C)(C)C)c1	-2	1	-1	-2	-10	2	·	·
O=C1CCCN1c1ccc(S(=O)(=O)NCCOc2ccccc2)cc1	4	0	-2	1	57	2	0	22
COc1cc2nc(=S)n3[nH]c(CCn4nc(C)cc4C)nc3c2cc1OC	1	-3	-1	-1	85*	4	9	-14
CN(C)c1ccc(/C=C/c2ccc3c4ccccc4ccc3[n+]2-c2ccccc2)cc1	-5	-3	·	-50	101*	-8	99*	90*
Cc1ccccc1-c1nc(CS(=O)CC(=O)NCc2ccc3c(c2)OCO3)c(C)o1 (centres undefined)	-1	0	-1	0	3	1	·	·
